Data from ChEMBL document CHEMBL3352515, “Design, synthesis, antiviral and cytostatic activity of ω-(1H-1,2,3-triazol-1-yl)(polyhydroxy)alkylphosphonates as acyclic nucleotide analogues” (Bioorg Med Chem, 2014).
Calls of active or inactive are those of the source. The calls are words filed in the database; no cut-off is given here.

Key:
[1] = test system: L1210; assay: Cytostatic activity against mouse L1210 cells assessed as inhibition of proliferation after 48 hrs by Coulter cell counting method; format: functional, cell-based; conditions: L1210, 48 h
In short: (§1)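 (5–7.5) × 10⁴ tumor cells per well were exposed to test compound at 37 °C in humidified CO₂. Incubation ran 48 h for L1210 and 72 h for CEM and HeLa. Cells were then counted in a Coulter counter. IC₅₀ is the concentration that inhibits cell proliferation by 50%.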

[2] = test system: CCRF-CEM; assay: Cytostatic activity against human CEM cells assessed as inhibition of proliferation after 72 hrs by Coulter cell counting method; format: functional, cell-based; in short: as §1
[3] = test system: Human alphaherpesvirus 2; assay: Antiviral activity against HSV-2 infected in HEL cells assessed as inhibition of virus-induced cytopathogenicity; format: functional, organism-based
In short: (§2)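 Confluent host-cell monolayers in 96-well plates were inoculated with 100 CCID₅₀ of virus while exposed to a range of test compound concentrations. Cytopathic effect was scored once it was complete in untreated infected controls. EC₅₀ is the concentration that reduces virus-induced cytopathogenicity by 50%.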

[4] = test system: Human alphaherpesvirus 1; assay: Antiviral activity against HSV-1 infected in HEL cells assessed as inhibition of virus-induced cytopathogenicity; format: functional, organism-based; in short: as §2
[5] = test system: HeLa; assay: Cytostatic activity against human HeLa cells assessed as inhibition of proliferation after 72 hrs by Coulter cell counting method; format: functional, cell-based; in short: as §1
[6] = Cytotoxicity against MDCK cells assessed as reduction in cell viability by MTS assay; format: cell-based, Canis lupus familiaris; conditions: dog
In short: (§3)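 Uninfected host cells were exposed to test compound, and viability was read by the colorimetric MTS assay. CC₅₀ is the concentration causing a 50% decrease in cell viability.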

[7] = test system: Influenza A virus H3N2; assay: Antiviral activity against Influenza A virus H3N2 infected in MDCK cells assessed as inhibition of virus-induced cytopathogenicity; format: functional, organism-based
In short: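 Confluent MDCK cell cultures were infected in the presence of varying compound concentrations. Cytopathicity was recorded once complete in untreated virus-infected controls, scored visually and by MTS colorimetric assay. EC50 is the concentration that reduced virus-induced cytopathogenicity by 50%.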

[8] = test system: Human alphaherpesvirus 3; assay: Antiviral activity against Thymidine kinase-negative Varicella-zoster virus 07-1 infected in HEL assessed as reduction in virus plaque formation; format: functional, organism-based; conditions: Human alphaherpesvirus 3, 07-1
In short: (§4)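 Confluent HEL fibroblast cultures were inoculated with 20 PFU of VZV together with varying compound concentrations. Plaque formation was recorded once complete in untreated infected controls. EC50 is the concentration that reduced viral plaque formation by 50%.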

[9] = test system: Vesicular stomatitis virus; assay: Antiviral activity against Vesicular stomatitis virus infected in HeLa cells assessed as inhibition of virus-induced cytopathogenicity; format: functional, organism-based
In short: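 HeLa cell monolayers (confluent) were infected with 100 CCID50 of VSV in the presence of serial compound concentrations. Viral cytopathicity was read when complete in untreated infected controls. EC50 is the concentration that reduced virus-induced cytopathogenicity by 50%.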

[10] = test system: Human alphaherpesvirus 3; assay: Antiviral activity against Thymidine kinase-positive Varicella-zoster virus Oka infected in HEL assessed as reduction in virus plaque formation; format: functional, organism-based; conditions: Human alphaherpesvirus 3, strain Oka vaccine; in short: as §4
[11] = test system: Respiratory syncytial virus; assay: Antiviral activity against Respiratory syncytial virus infected in HeLa cells assessed as inhibition of virus-induced cytopathogenicity; format: functional, organism-based; in short: as §2
[12] = test system: Felid alphaherpesvirus 1; assay: Antiviral activity against Feline herpesvirus 1 infected in HEL cells assessed as inhibition of virus-induced cytopathogenicity; format: functional, organism-based; conditions: Felid alphaherpesvirus 1, HEL; in short: as §2
[13] = Cytotoxicity against feline CRFK cells assessed as reduction in cell viability by MTS assay; format: cell-based, Felis catus; conditions: cat; in short: as §3

In the case of `O=C(c1ccccc1)n1c(=O)ccn(Cc2cn(C[C@H](OCc3ccccc3)[C@H](O)P(=O)(OCc3ccccc3)OCc3ccccc3)nn2)c1=O`, the IC50 [1] is reported as 21 µM, the IC50 [2] is reported as 21 µM and the inhibition [3] is reported as “inactive”. The inhibition [4] was “inactive” and the IC50 [5] was 57 µM.
With `Cc1cn(Cc2cn(C[C@H](OCc3ccccc3)[C@@H](O)P(=O)(OCc3ccccc3)OCc3ccccc3)nn2)c(=O)[nH]c1=O` the IC50 [1] was over 200 µM, the IC50 [2] was over 200 µM and the CC50 [6] was over 100 µM. For the same compound, the MCC [6] was over 100 µM, the EC50 [7] was 20 µM and the IC50 [5] was over 200 µM.
Compound `O=c1cnn(Cc2cn(C[C@H](OCc3ccccc3)[C@@H](O)P(=O)(OCc3ccccc3)OCc3ccccc3)nn2)c(=O)[nH]1` has an IC50 [1] of 78 µM, an IC50 [2] of 71 µM and an EC50 [8] of 70 µM. For the same compound, the inhibition [9] was “inactive”, the EC50 [10] was 63.7 µM and the inhibition [11] was “inactive”. It also gave an IC50 [5] of 64 µM.
For `Cn1c(=O)c2c(nc(Cl)n2Cc2cn(C[C@H]3OC(C)(C)O[C@H]3[C@@H](O)P(=O)(OCc3ccccc3)OCc3ccccc3)nn2)n(C)c1=O`, the IC50 [1] was 58 µM, the IC50 [2] was 51 µM and the EC50 [10] was 55.7 µM. It also gave an IC50 [5] of 85 µM.
Compound `O=C(c1ccccc1)n1c(=O)c2ccccc2n(Cc2cn(C[C@H](OCc3ccccc3)[C@H](O)P(=O)(OCc3ccccc3)OCc3ccccc3)nn2)c1=O` has an EC50 [12] of 4 µM, an IC50 [1] of 4.7 µM and an IC50 [2] of 4.7 µM. The MCC [13] was at least 4 µM, the EC50 ([3]; Human alphaherpesvirus 2, HEL) was 4 µM and the EC50 ([4]; Human alphaherpesvirus 1, HEL) was 2.9 µM. For the same compound, the IC50 [5] was 5.1 µM.
